# Legend:
# PC-3 cells = experiment: MTT proliferation assay, PC-3 cells; assay type: cell-based; conditions: 72 h, same concentrations as used on LNCaP cells
# Procedure, shortened: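 Cells were grown in phenol-red-free RPMI 1640 with 10% FBS, 37 °C, 5% CO2, and seeded at 10 000/well. Test compound or free hormone at matched concentrations was added 24–48 h after plating; the PC-3 exposure was 72 h. MTT read-out: medium removed, DMSO solubilisation, absorbance 550 nm. Single triplicate experiment, representative of three.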
# LNCaP cells [1] = experiment: Cell cycle profile by flow cytometry; assay type: cell-based; conditions: 72 h, propidium iodide staining
# Procedure, shortened: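 LNCaP cells kept at 37 °C, 5% CO2, in phenol-red-free RPMI 1640 with 10% FBS. Plated at 30 000 cells per cm2 and treated from 24–48 h after plating. Trypsinised, pelleted at 250 g for 5 min, fixed in 70% ethanol and held at −20 °C. Just before acquisition, stained with 3.4 mM sodium citrate, 0.3% Triton X-100, propidium iodide 0.1 mg/ml and RNase A 20 μg/ml, then run on a flow cytometer.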
# LNCaP cells [2] = experiment: MTT proliferation assay, LNCaP cells; assay type: cell-based
# androgen receptor (AR) = experiment: Western blot of AR protein levels in LNCaP cells; assay type: cell-based; conditions: 72 h, increasing concentrations that inhibited proliferation
# T47D cells = experiment: MTT proliferation assay, T47D cells; assay type: cell-based; conditions: same concentrations as used for Protac-B
# [3] = tested on: estrogen receptor-α (ERα); conditions: estradiol stimulation; ref Pink and Jordan, 1996; cited from earlier work
# MCF-7 cells = experiment: MTT proliferation assay, MCF-7 cells; assay type: cell-based; conditions: same concentrations as used for Protac-B
# [4] = target: VHL-Elongin B-Elongin C protein complex (Homo sapiens, UniProt P40337+Q15369+Q15370); experiment: Fluorescence polarization competitive binding assay with VHL; conditions: FP competition assay; negative control
molecule,measurement,setting,value
Leu-Ala-Pro(OH)-Tyr-Ile-Gly-Gly-(D-Arg)9 [Protac-AA],effect on proliferation of PC-3 cells,PC-3 cells,not affected
same,cell cycle effect in LNCaP cells,LNCaP cells [1],cell cycle arrest in G1
same,"increase of activity (IC50, LNCaP) over Protac-A",LNCaP cells [2]; 72 h and 144 h,three to seven
same,AR protein levels in LNCaP cells,androgen receptor (AR),reduced
"C[C@]12CCC(=O)C[C@@H]1CC[C@@H]1[C@@H]2CC[C@]2(C)[C@@H](O)CC[C@@H]12 [DHT, dihydroxytestosterone]",effect on LNCaP cell proliferation,LNCaP cells [2]; DHT used at the IC50 of Protac-A (12.5 μM),no effect
"C[C@]12CC[C@@H]3c4ccc(O)cc4CC[C@H]3[C@@H]1CC[C@@H]2O [estradiol, 17β-estradiol]",effect on proliferation of T47D cells,T47D cells,no effect
same,decrease in ERα levels,[3],approximately 50%
same,effect on proliferation of MCF-7 cells,MCF-7 cells,no effect
H-Leu-Ala-Ala-Tyr-Ile-Gly-Gly-[D-Arg]9-OH [mutant pentapeptide-G-G-(Arg)9],binding to VHL,[4],did not detectably bind

# — article PMC5573236 (Oncogene, 2008)
